# High-throughput results from PubChem BioAssay.
# Many of the other results were omitted from the sample, so hits are more common in it than they were.
# Dynein transport = inhibitors of GR-EGFP nuclear translocation, primary screen, dynein cargo transport inhibitor project, imaging, high-content, 3617.4 mouse cells. AID 1381, 2008. z-score, hits read low. test concentration mostly 20 µM; stimulated with dexamethasone, 1 µM; active compounds read low. 220,000 tested, 0.47% active;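 active = plate z-score of nuclear minus cytoplasmic receptor signal below a set negative limit, without overly bright fluorescence or cell loss, cut at about -3.5 in these data, passing the limit was not always enough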;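 note: z-score of nuclear minus cytoplasmic ring GR-EGFP intensity difference per well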
#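 Buffer or medium: tetracycline-free induction medium containing charcoal-stripped FBS / Reagent: dexamethasone agonist, 1.0 µM final, for 30 min / Technique: automated 10x imaging of fixed Hoechst-stained cells / Times: induction 48 h, compound 1 h, agonist 30 min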
# XBP1 UPR activ = activators of adaptive XBP1 UPR arm, primary screen, cell-based, CHO-XBP1 luciferase reporter, luminescence, uHTS. IRE1-XBP1 UPR activation; percent of tunicamycin response, DMSO as zero. AID 463104, 2010. 330,000 tested, 0.33% active. activation, % at 20 µM;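 active = versus positive control, 20 µM dose yields 30% or more activation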;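 note: 100% = tunicamycin at 10 µg/mL and 0% = DMSO only wells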
#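 Assay system: IRE1-XBP1 luciferase reporter CHO line. Input: 1000 cells/well. Buffer or medium: F12 with 10% serum. Doses: 20 µM, 1% DMSO. Times: overnight seeding at 37 °C, 6 h compound treatment at 37 °C. Technique: Steady-Glo luciferase glow luminescence, 10 min after reagent addition.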
# p-CIP stab down = p/CIP-EGFP fusion destabilizers, primary screen, fluorescence, F442A cells; 16 h; decrease of EGFP signal, % at 10 µM; 290,000 tested, 0.01% active;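 active = EGFP signal decrease of at least 30% at 10 µM or well 3 SD below plate mean, unless failing retest; inactive = the rest, including hits failing retest or dose response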
# UPR CHOP act = activators of apoptotic CHOP UPR arm, primary screen, cell-based, CHO-CHOP luciferase reporter, luminescence, uHTS; UPR activation; percent of tunicamycin response over DMSO baseline; activation, % at 10 µM; 330,000 tested, 0.34% active; AID 449763, 2010;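 active = at 10 µM dose, activation of 40% or more, normalized to positive control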;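 note: 100% = tunicamycin at 10 µg/mL and 0% = DMSO alone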
#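 System: CHO-CHOP luciferase reporter cell line | Buffer or medium: F12 medium containing 10% fetal bovine serum | Doses: One dose, 10 µM in 0.5% DMSO | Times: 6 h compound exposure at 37 °C after overnight seeding | Signal: Luciferase luminescence | Read-out: % activation vs tunicamycin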
# B2AR ag = beta2AR agonists driving receptor internalization, primary screen, cell-based, FAP fluorogen, flow cytometry; Beta-2 adrenergic receptor (Homo sapiens), P07550; Am2.2-beta2AR cells; response, % (concentration not given with the values); 340,000 tested, 0.43% active;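 active = response above a set limit, near 3 SD of response in nonfluorescent compounds, cut at about 42% in these data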
# Target sequence (P07550 whole entry, looked up): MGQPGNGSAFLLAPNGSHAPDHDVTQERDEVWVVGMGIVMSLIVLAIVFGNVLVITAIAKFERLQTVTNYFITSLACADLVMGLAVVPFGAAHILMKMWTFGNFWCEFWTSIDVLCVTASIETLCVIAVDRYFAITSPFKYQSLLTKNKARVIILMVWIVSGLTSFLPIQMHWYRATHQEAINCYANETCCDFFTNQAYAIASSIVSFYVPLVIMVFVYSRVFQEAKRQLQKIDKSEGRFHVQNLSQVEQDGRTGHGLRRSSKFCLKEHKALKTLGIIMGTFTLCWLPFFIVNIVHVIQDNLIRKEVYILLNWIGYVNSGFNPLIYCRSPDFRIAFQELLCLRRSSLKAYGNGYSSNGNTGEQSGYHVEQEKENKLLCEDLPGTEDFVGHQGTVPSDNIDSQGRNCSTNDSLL
# CHOP inhibitor = inhibitors of CHOP promoter induction, primary screen, cell-based, unfolded protein response, luciferase reporter. CHO-K1 CHOP-promoter luciferase, tunicamycin-induced, 15-18 h. 220,000 tested, 3.8% active. inhibition, % at 10 µM. AID 2732, 2010;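 active = compounds that reduced the stress-induced luciferase reporter signal by more than about 70% of percent inhibition, limit read from the data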;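 note: 0% = tunicamycin plus vehicle and 100% = wells without tunicamycin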
# * marks the source's active call; other numbers are inactive results; . = not tested or not shown; ! = a repeat was not active.
SMILES,Dynein transport,XBP1 UPR activ,p-CIP stab down,UPR CHOP act,B2AR ag,CHOP inhibitor
Cc1nnc2ccc(-c3ccc(NC(=O)c4cccnc4Cl)cc3)nn12,0.147,-0.7,8.3,-0.8,-2.7,-18.0
O=c1c2ccccc2nc(/C=C/c2ccc(O)cc2)n1CCc1ccccc1,-0.462,1.9,10.7,0.1,3.0,74.3*
CCCCCc1cc(=O)oc2c(C(CCN3CCCC(C)C3)c3ccc(N(C)C)cc3)c(OC)cc(OC)c12 (stereo unspecified),-1.3,22.2,-7.6,20.1,17.1,84.0*
Cc1nc(SCC(=O)c2cc3ccccc3oc2=O)c(C#N)c(-c2ccccc2)c1C(=O)Nc1ccccc1,0.094,-0.6,-2.8,-0.1,-6.7,94.7*
COc1ccc(OCC(=O)Nc2cc(-c3nn4c(C)nnc4s3)ccc2C)cc1,0.0739,3.0,-16.8,-1.3,69.8*,53.8
COc1cccc2sc3ccc(C#CC4(N)CCCCC4)cc3c(=O)c12,.,12.3,1.8,4.2,25.7,.
COc1ccc(CC(=O)Nc2nc(-c3cccc([N+](=O)[O-])c3)cs2)cc1,-0.532,-1.6,0.6,-0.4,2.5,80.4*
Cc1cc(C)nc(-n2nc(C)cc2NC(=O)CN2CCCC2)n1,-0.127,-2.8,-5.3,2.1,-13.9,-4.8
O=C(/C=C/C=C/c1ccccc1)CC1(O)C(=O)N(CCc2ccccc2)c2ccccc21 (stereo unspecified),-1.33,-1.1,-3.7,-0.8,93.1*,77.5*
CSCCC(NS(=O)(=O)c1ccc(Cl)cc1)C(=O)O (stereo unspecified),0.183,-0.6,13.9,0.4,5.7,-7.0
COc1ccc(-c2nnc(N3CCC(C)CC3)c3ccccc23)cc1,-0.268,0.2,2.6,-0.2,10.6,85.4*
CN(C)C(=O)/N=N/C(=O)N(C)C,.,.,.,.,.,-12.0
Cc1ccc(-n2[nH]c(C)c(C=Nc3ccc4[nH]c(=O)[nH]c4c3)c2=O)cc1C,0.805,-1.0,-9.2,1.9,7.5,81.3*
CCCCCCC[C@@H](C/C=C/CCC(=O)N(C)C/C(=C/Cl)C/C(=C\C(=O)N1CC(OC)=CC1=O)OC)OC,.,-3.2,.,11.9,93.3*,.
Cc1nn(Cc2ccccc2)c(C)c1NC(=O)c1noc2c1CCc1ccccc1-2,-0.869,1.2,-5.5,0.3,-9.5,85.6*
Cc1csc2nc(O)c(C(=O)NCCC3=CCCCC3)c(=O)n12,.,-2.3,.,-1.5,0.1,.
CCC(C(=O)OC)n1c(-c2ccccc2)nc2ccccc2c1=O (stereo unspecified),-0.297,-0.6,-7.8,-0.6,3.5,71.2*
O=C(N/N=C/c1sc(N2CCOCC2)nc1-c1ccccc1)c1ccccc1Cl,-0.666,-5.7,5.8,1.1,-1.5,27.7
Cc1oncc1C(=O)N1CCCC(CO)(Cc2ccc(F)cc2F)C1 (stereo unspecified),.,-1.0,7.8,0.4,0.3,.
CCc1ccc(/C=C/C(=O)c2cc(Br)ccc(=O)c2O)cc1,-0.849,8.8,-17.4,8.5,21.4,62.6
O=C(NCc1cccnc1)/C(=C/c1ccc(-c2cccc(C(F)(F)F)c2)o1)NC(=O)c1ccccc1,-0.628,3.1,-9.2,4.9,2.1,38.2
CCc1nnc(NC(=O)CSc2nc(-c3ccccc3)nc3ccccc23)s1,0.0813,9.3,4.4,1.1,-10.9,90.3*
Cc1ccc(C2(C)NC(=O)N(CC(=O)NCCN3C(=O)S/C(=C\c4cccnc4)C3=O)C2=O)cc1 (stereo unspecified),.,.,.,.,-1.7,.
CC(C)(C)OC(=O)C[C@@H]1C/C=C\C[C@@H](CC(=O)N[C@H](CO)Cc2ccccc2)C(=O)NC[C@H](c2ccccc2)OC1=O,.,-1.5,.,-1.5,15.5,.
COCC(=O)N1CCN(c2cccc(C(F)(F)F)c2)CC1,1.63,5.9,-3.5,0.6,0.6,-3.5
SMILES,Dynein transport,XBP1 UPR activ,p-CIP stab down,UPR CHOP act,B2AR ag,CHOP inhibitor
CS(=O)(=O)c1ccccc1C(=O)N1CCN(Cc2ccccc2)CC1,0.987,-1.7,9.2,-0.8,8.0,-16.8
CCOC(=O)c1ccc(NC(=O)c2nc[nH]c2C(=O)NC2CCN(C(=O)OC(C)(C)C)CC2)cc1,-0.216,1.4,-12.8,3.2,6.7,85.3*
Cc1ccc(-c2cc(-c3ccccc3)no2)c(O)c1,-0.165,.,-12.8,.,8.4,66.6
Fc1ccc(C(c2ccc(F)cc2)N2CCN(C/C=C/c3ccccc3)CC2)cc1,-0.637,-5.4,1.0,-1.5,16.4,84.3*!
CCOc1ccccc1N1CC(C(=O)NNC(=O)c2cc(OC)c(OC)c(OC)c2)CC1=O (stereo unspecified),.,0.0,.,0.2,-2.6,.
Cc1ccc2nc(-c3ccc(NS(=O)(=O)c4ccc(F)c(F)c4)cc3)sc2c1,0.388,.,-12.7,.,-7.5,85.2*
CS/C(=N\S(=O)(=O)c1cccs1)Nc1ccc(Cl)cc1,-0.246,1.3,1.5,0.2,2.1,15.6
C(=N\Nc1nc2ccccc2s1)/c1ccccn1,-0.59,-8.9,-13.4,-9.6,5.5,101.3*
O=C(N/N=C/c1ccc(OC(F)F)cc1OC(F)F)NC1CCCCC1,0.644,-1.6,5.2,0.1,-2.0,90.9*
CCOC(=O)c1cnc(-n2nc(C)cc2C)nc1NCc1ccc2c(c1)OCO2,0.0605,18.1,-2.2,18.9,-19.8,86.5*
Clc1ccc(OCCOCCNCc2ccccc2)cc1Cl,.,-3.1,-1.4,0.5,6.0,.
c1ccc(-c2csc3ncnc(NCC4COc5ccccc5O4)c23)cc1 (stereo unspecified),-0.753,.,-6.8,.,-9.3,93.1*
CC(C)(C)C(=O)N1CCN(S(=O)(=O)c2ccc3c(c2)OCCCO3)CC1,.,-5.5,.,4.4,1.2,.
CCN(CC)S(=O)(=O)c1ccc(C)c(NC(=O)COC(=O)C=C(C)C)c1,-0.108,-0.7,-6.2,0.4,8.4,-1.4
N#CC(Nc1ccccc1)c1ccccc1OCc1ccccc1 (stereo unspecified),-1.29,0.2,-7.5,0.8,-1.4,88.7*
Cc1cccc(Nc2nc(N)c([N+](=O)[O-])c(N3CCCC(C)C3)n2)c1 (stereo unspecified),0.0745,5.5,6.5,-0.3,-2.6,102.8*
Cc1cc(C)n(CCOC(=O)c2sc3ccccc3c2Cl)n1,0.625,0.7,-1.6,1.8,3.5,74.5*
Cc1ccc(C2C(C(=O)c3cccs3)=C(O)C(=O)N2c2nnc(C)s2)cc1 (stereo unspecified),-0.244,1.3,-3.7,2.9,12.8,-19.8
CCOC(=O)c1ccccc1NC(=O)c1cccc(F)c1,-0.111,2.2,6.2,-3.1,5.9,74.2*
